# Experimental data as given in publication PMC4718766 (Nature chemical biology, 2015).
# How the values were obtained:
# HeLa cells [1] = assay: Rescue of DNMDP induced cytotoxicity; assay type: cell-based, human; conditions: 48 hours; for rank in bioactives screen for rescue of cell death induced by DNMDP: 20 µM compound with 30 nM DNMDP, 1600 compounds; for rescue of DNMDP cytotoxicity: DNMDP in combination, dose response; for competition with DNMDP (rescue): up to 10 µM
# Method in brief: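 HeLa cells (1000/well, 384-well) in DMEM with 10% FBS and 1% Pen/Strep. 24 h after plating, 1600 bioactives added at 20 µM together with cytotoxic agent at 30 nM final; 48 h incubation. Follow-up combinations used indicated PDE3/pan-PDE inhibitor concentrations with single data points. CellTiter-Glo viability expressed as percentage of untreated DMSO control.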
# [2] = test system: 766 genomically characterized cancer cell lines; assay: Large-scale cell-line viability measurements; assay type: cell-based, human; conditions: of 766 cancer cell lines, 72 hours, 66.4 µM to 2 nM
# Method in brief: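 500 cells/well in 1536-well plates, each line in its preferred medium; overnight incubation. Test compound acoustically dispensed at 16 concentrations, 66.4 µM–2 nM, 2-fold steps, in duplicate. After 72 h, ATP measured by CellTiter-Glo, normalized to media-only and DMSO wells. Curves fit to 2- or 3-parameter sigmoids. Sensitivity metric: AUC of optimal 8-point curve by numeric integration.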
# NCI-H1734 cells = assay: Cell viability; assay type: cell-based, human; conditions: NCI-H1734 versus A549, 48 hours
# 234 kinases = assay: Millipore KinaseProfiler panel; assay type: biochemical, human; conditions: 10 µM DNMDP
# A549 cells = assay: Cell viability; assay type: cell-based; conditions: Homo sapiens, A549, 48 h
# Method in brief: (§1)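 Cells per 384-well: A549 1000 (RPMI), HeLa 1000 (DMEM), MCF-7 500 (DMEM), PC3 4000 (F12-K), NCI-H2122 1000 (RPMI), NCI-H1563 1500 (RPMI); all with 10% FBS. Test compound added 24 h after plating, 48 h exposure. Readout: 25% CellTiter-Glo in PBS, 10 min, luminescence, normalized to DMSO. Dose curves: mean of 8 replicates ± s.d.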
# NCI-H1563 cells = assay: Compound sensitivity testing; assay type: cell-based; conditions: Homo sapiens, NCI-H1563, 48 h
# Method in brief: as §1
# HeLa cells [3] = assay: Caspase activity; assay type: cell-based, human; conditions: 48 hours (caspase), 36 hours (PARP)
# Method in brief: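 HeLa cells (1000/well, 384-well) in growth medium with 10% FBS; test compound added 24 h after plating. Caspase: 48 h exposure, Caspase-Glo added, luminescence read. PARP: 36 h exposure to test compound or staurosporine; NP-40 lysis; immunoblot for PARP (1:1000) and actin (1:20,000), infrared imaging.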
# MCF7 cells = assay: Compound sensitivity testing; assay type: cell-based; conditions: Homo sapiens, MCF7, 48 h
# Method in brief: as §1
# [4] = test system: PDE3A complex with V5-tagged SIRT7 and SLFN12; assay: PDE3A immunoprecipitation and V5 immunoblot; assay type: cell-based, human; conditions: HeLa, 10 µM, 4 hours, co-immunoprecipitation
# Method in brief: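 HeLa cells transfected with V5-tagged SIRT7, SLFN12 or GFP constructs. At 72 h, treated 4 h with 10 µM test compound or trequinsin. Lysis in ModRipa (1% NP-40, 50 mM Tris-HCl pH 7.8, 150 mM NaCl, 0.1% deoxycholate, 1 mM EDTA). 2 mg lysate with 1 µg anti-PDE3A overnight at 4 °C, then Protein A/G beads 1 h. LDS elution; immunoblots for V5 (1:5000) and PDE3A (1:1000).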
# HeLa cells [5] = assay: Compound sensitivity testing; assay type: cell-based, human; conditions: for activity compared with (R)-DNMDP: cell viability, (R)-des-nitro analogues
# Method in brief: as §1
# NCI-H2122 cells = assay: Compound sensitivity testing; assay type: cell-based; conditions: Homo sapiens, NCI-H2122, 48 h
# Method in brief: as §1
# PC3 cells = assay: Compound sensitivity testing; assay type: cell-based; conditions: Homo sapiens, PC-3, 48 h
# Method in brief: as §1
# PDE3A = PDE3A (Homo sapiens, UniProt Q14432); assay: Linker-affinity purification with DNMDP-2L resin and PDE3A immunoblot; assay type: binding; conditions: HeLa cell lysate, 10 µM competitor
# Sequence of PDE3A (Q14432 whole entry): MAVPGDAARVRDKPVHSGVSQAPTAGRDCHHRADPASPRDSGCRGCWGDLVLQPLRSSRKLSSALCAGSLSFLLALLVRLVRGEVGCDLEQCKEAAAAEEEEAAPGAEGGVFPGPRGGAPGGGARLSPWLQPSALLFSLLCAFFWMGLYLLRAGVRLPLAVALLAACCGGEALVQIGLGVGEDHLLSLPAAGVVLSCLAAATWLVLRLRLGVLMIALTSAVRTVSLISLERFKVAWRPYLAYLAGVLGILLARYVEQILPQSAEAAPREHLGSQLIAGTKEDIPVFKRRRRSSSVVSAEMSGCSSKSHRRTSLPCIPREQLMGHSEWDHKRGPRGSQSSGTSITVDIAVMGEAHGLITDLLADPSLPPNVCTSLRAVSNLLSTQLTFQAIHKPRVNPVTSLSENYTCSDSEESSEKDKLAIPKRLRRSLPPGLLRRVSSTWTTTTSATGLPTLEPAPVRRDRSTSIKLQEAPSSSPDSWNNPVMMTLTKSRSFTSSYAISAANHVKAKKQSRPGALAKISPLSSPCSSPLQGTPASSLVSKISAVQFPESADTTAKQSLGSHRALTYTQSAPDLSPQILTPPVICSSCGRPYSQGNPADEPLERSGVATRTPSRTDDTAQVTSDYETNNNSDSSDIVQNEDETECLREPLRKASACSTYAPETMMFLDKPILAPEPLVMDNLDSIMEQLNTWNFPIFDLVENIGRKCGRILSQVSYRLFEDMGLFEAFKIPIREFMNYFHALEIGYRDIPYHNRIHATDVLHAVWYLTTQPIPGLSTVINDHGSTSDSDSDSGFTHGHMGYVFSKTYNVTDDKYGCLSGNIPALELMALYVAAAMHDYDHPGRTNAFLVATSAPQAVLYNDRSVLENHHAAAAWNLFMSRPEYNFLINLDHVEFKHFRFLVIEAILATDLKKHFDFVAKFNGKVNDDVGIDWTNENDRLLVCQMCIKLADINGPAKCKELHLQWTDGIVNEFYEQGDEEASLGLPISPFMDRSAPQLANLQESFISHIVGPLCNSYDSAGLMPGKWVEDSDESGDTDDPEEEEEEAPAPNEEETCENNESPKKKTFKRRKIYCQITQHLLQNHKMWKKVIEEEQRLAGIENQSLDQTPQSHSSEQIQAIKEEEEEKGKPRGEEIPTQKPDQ
# Method in brief: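 200 µg lysate incubated 4 h with resin-coupled linker analogue, competitor compounds added beforehand. Three washes in buffer with 10 µM compound. Bound protein resolved by SDS-PAGE; anti-PDE3A immunoblot (1:1000, overnight, 4 °C); infrared detection.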
# PDE3 = conditions: read-out: PDE3 IC50; cited from earlier work
compound,measurement,setting,value
Cc1[nH]c(=O)c(C#N)cc1-c1ccncc1 [milrinone],rank in bioactives screen for rescue of cell death induced by DNMDP,HeLa cells [1],three most potent compounds
same,rescue of DNMDP cytotoxicity,HeLa cells [1],able to rescue DNMDP cytotoxicity in a dose-dependent manner
"CCN(CC)c1ccc(C2=NNC(=O)CC2C)cc1[N+](=O)[O-] (stereo not shown) [DNMDP, 6-(4-(diethylamino)-3-nitrophenyl)-5-methyl-4,5-dihydropyridazin-3(2H)-one]",number of cell lines sensitive with a robust Z-score lower than -4,[2],22 cell lines
same,selective toxicity in dose-response retest,NCI-H1734 cells,specifically toxic to the NCI-H1734 cell line
same,kinase inhibition across 234 kinases,234 kinases,no kinase inhibition
same,EC50,A549 cells,> 1000 nM
same,EC50,NCI-H1563 cells,10 to 100 nM
same,"induction of apoptosis (caspase activity, PARP cleavage)",HeLa cells [3],undergo apoptosis
same,EC50,MCF7 cells,> 1000 nM
same,complex formation of V5-tagged SIRT7 and SLFN12 with PDE3A,[4],enhanced complex formation
same,EC70 concentration,"HeLa cells [5]; HeLa, 48 hours",30 nM
same,EC50,"HeLa cells [5]; Homo sapiens, HeLa, 48 h",10 to 100 nM
same,EC50,NCI-H2122 cells,10 to 100 nM
same,EC50,PC3 cells,> 1000 nM
O=C1CCc2cc(OCCCCc3nnnn3C3CCCCC3)ccc2N1 [cilostazol],rank in bioactives screen for rescue of cell death induced by DNMDP,HeLa cells [1],three most potent compounds
CCCc1nn(C)c2c(=O)[nH]c(-c3cc(S(=O)(=O)N4CCN(C)CC4)ccc3OCC)nc12 [sildenafil],competition with DNMDP (rescue),HeLa cells [1],not effective competitors
CCN(CC)c1ccc(C2=NNC(=O)C[C@H]2C)cc1 [DNMDP-2],activity compared with (R)-DNMDP,HeLa cells [5],tested similarly to (R)-DNMDP
OCCN(CCO)c1nc(N2CCCCC2)c2nc(N(CCO)CCO)nc(N3CCCCC3)c2n1 [dipyridamole],competition with DNMDP (rescue),HeLa cells [1],not effective competitors
COc1cc2c(cc1OC)-c1c/c(=N\c3c(C)cc(C)cc3C)n(C)c(=O)n1CC2 [trequinsin],blocking of PDE3A binding to the tethered linker analogue,PDE3A,blocked
same,effect on HeLa cell viability,"HeLa cells [5]; HeLa, up to 10 µM, 48 hours",did not affect HeLa cell viability in any detectable way
same,IC50,PDE3,0.25 nM
C[C@@H]1CC(=O)NN=C1c1ccc(NN=C(C#N)C#N)cc1 [levosimendan],rank in bioactives screen for rescue of cell death induced by DNMDP,HeLa cells [1],three most potent compounds
same,rescue of DNMDP cytotoxicity,HeLa cells [1],able to rescue DNMDP cytotoxicity in a dose-dependent manner
CC(C)C(=O)c1c(C(C)C)nn2ccccc12 [idubilast],competition with DNMDP (rescue),HeLa cells [1],not effective competitors
CCN(CCOCCOCCNC(=O)OC(C)(C)C)c1ccc(C2=NNC(=O)C[C@H]2C)cc1 [DNMDP-2L],rescue of DNMDP cytotoxicity,HeLa cells [1],same DNMDP cytotoxicity rescue phenotype as non-cytotoxic PDE3 inhibitors
CN(C(=O)CCCOc1ccc2[nH]c(=O)ccc2c1)C1CCCCC1 [cilostamide],rescue of DNMDP cytotoxicity,HeLa cells [1],able to rescue DNMDP cytotoxicity in a dose-dependent manner
CCCc1nc(C)c2c(=O)[nH]c(-c3cc(S(=O)(=O)N4CCN(CC)CC4)ccc3OCC)nn12 [vardenafil],competition with DNMDP (rescue),HeLa cells [1],not effective competitors
CCN(CC)c1ccc(C2=NNC(=O)CC2C)cc1 (stereo not shown) [DNMDP-3],activity compared with (R)-DNMDP,HeLa cells [5],tested similarly to (R)-DNMDP
